# Results as given in ChEMBL document CHEMBL1127326, “Antitumor agents. 148. Synthesis and biological evaluation of novel 4 beta-amino derivatives of etoposide with better pharmacological profiles” (1994).
# How the values were obtained:
# [1] = test system: KB; experiment: 50% reduction in the number of KB ATCC cells; format: functional; details: Homo sapiens, read-out: ID50 (the source's name)
# Outline: (§1)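 KB cells (parental ATCC line and resistant variants) exposed to drug at five concentrations […] for 3 days. ID50 is the concentration giving 50% reduction in cell number, derived from the degree of inhibition at the five concentrations.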
# [2] = test system: KB; experiment: Cytotoxicity against KB cells after a 3 day incubation; format: functional, Homo sapiens; details: read-out: ID50 (the source's name); outline: as §1
# [3] = test system: Tumor Cell line; experiment: Drug molar concentration required to inhibit 50% of human tumor cell growth; format: functional; details: Homo sapiens, Tumor Cell line
# Outline: (§2)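 NCI panel of 54 human tumor lines from eight cancer types, mostly seeded at 20 000 cells/well. Cells were preincubated 24 h without drug, then exposed to five 10-fold dilutions for 48 h, fixed and stained with sulforhodamine B, and read spectrophotometrically. Versus control, GI50 (50% growth inhibition), TGI (0% growth) and LC50 (−50% growth) were calculated; mean graph midpoints average all lines.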
# [4] = test system: Tumor Cell line; experiment: Drug concentration required to cause 50% cell death; format: functional, Homo sapiens
# Outline: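 NCI in vitro panel of 54 human tumor cell lines from eight cancer types, mostly seeded at 20 000 cells/well and preincubated 24 h without drug. Five 10-fold dilutions were then added for a further 48 h. Cells were fixed in situ and stained with sulforhodamine B, and bound dye was read spectrophotometrically. LC50 (−50% growth versus control) was taken from five-point dose-response curves and reported as the log10 mean-graph midpoint across lines.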
# [5] = test system: Tumor Cell line; experiment: Drug concentration required to inhibit total cell growth; format: functional, Homo sapiens; details: read-out: Log TGI (converted); outline: as §2
# [6] = test system: KB; experiment: 50% reduction in the number of KB 7D (topoisomerase II, aMDR) resistant variant; format: functional, Homo sapiens; details: Homo sapiens, KB; read-out: ID50 (the source's name); outline: as §1
# [7] = test system: KB; experiment: 50% reduction in the number of KB V20C resistant variant; format: functional, Homo sapiens; details: Homo sapiens, KB; read-out: ID50 (the source's name); outline: as §1
# [8] = test system: Tumor Cell line; experiment: 50% of human tumor cell growth; format: functional; outline: as §2
SMILES,IC50 [1] [µM],"IC50 ([2]; Homo sapiens, KB, 72 h) [µM]",GI50 [3] [µM],"LC50 ([4]; Homo sapiens, Tumor Cell line) [µM]","TGI ([5]; Homo sapiens, Tumor Cell line) [µM]",IC50 [6] [µM],IC50 [7] [µM],TGI [5] [µM],IC50 [2] [µM],LC50 [4] [µM],GI50 [8] [µM]
COc1cc([C@@H]2c3cc4c(cc3[C@@H](NCCN(C)C)[C@H]3COC(=O)[C@H]23)OCO4)cc(OC)c1O,0.4,0.4,0.155,15.1,1.48,0.68,0.44,–,–,–,–
COc1cc([C@@H]2c3cc4c(cc3[C@@H](Nc3ccc(C(=O)O)cc3)[C@H]3COC(=O)[C@H]23)OCO4)cc(OC)c1O,–,> 4,8.51,–,–,–,–,15.8,–,–,–
COc1cc([C@@H]2c3cc4c(cc3[C@@H](NCCN3CCCCC3)[C@H]3COC(=O)[C@H]23)OCO4)cc(OC)c1O,–,–,–,–,–,–,–,3.31,1.4,30.9,0.372
